In ChEMBL document CHEMBL1250492, “Development of isoniazid-NAD truncated adducts embedding a lipophilic fragment as potential bi-substrate InhA inhibitors and antimycobacterial agents” (Eur J Med Chem, 2010):
pIC50: −log10 of the molar value. “And” between values parts separate entries of the source, which are not always exact repeats. Identical values can stand only once.

Legend:
[1] = target: T1, Enoyl-[acyl-carrier-protein] reductase [NADH] (Mycobacterium tuberculosis) (UniProt P9WGR1); experiment: Inhibition of Mycobacterium tuberculosis InhA expressed in Escherichia coli at 100 uM after 5 mins
T1 sequence (whole entry): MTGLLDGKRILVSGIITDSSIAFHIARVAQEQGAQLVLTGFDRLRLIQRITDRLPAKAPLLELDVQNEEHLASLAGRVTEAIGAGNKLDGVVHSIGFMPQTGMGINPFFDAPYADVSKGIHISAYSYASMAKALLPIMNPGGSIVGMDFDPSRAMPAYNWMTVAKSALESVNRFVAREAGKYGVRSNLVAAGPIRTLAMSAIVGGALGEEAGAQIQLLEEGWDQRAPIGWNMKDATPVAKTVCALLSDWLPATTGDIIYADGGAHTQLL
In short: (§1)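 Recombinant M. tuberculosis InhA, E. coli-expressed and purified, at 70 nM. Pre-incubated with compound for 5 min or 2 h in 30 mM PIPES, 150 mM NaCl, pH 6.8, 25 °C, with 0.5% final DMSO. The reaction was started with trans-2-decenoyl-CoA plus NADH and followed by NADH oxidation at 340 nm, 25 °C. Initial rates were compared with a ligand-free control, giving % inhibition. Run in triplicate.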

[2] = system: Mycolicibacterium smegmatis; experiment: Antimycobacterial activity against Mycobacterium smegmatis after 24 hrs by MTT assay; type: functional, organism-based
In short: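 MTT (1 mg/ml solution) was then added for a further 24 h, followed by DMF:20% SDS (1:2) solubilization and A570 reading. MIC is the lowest concentration blocking visible growth, and IC50 was fitted by non-linear regression. DMSO stocks were at 100× the top concentration. Isoniazid served as positive control.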

[3] = system: Mycobacterium tuberculosis; experiment: Antimycobacterial activity against Mycobacterium tuberculosis after 24 hrs by MTT assay; type: functional, organism-based
In short: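 MTT was then added for a further 24 h, followed by DMF:20% SDS (1:2) solubilisation and A570 read-out. MIC was the lowest concentration stopping visible growth versus untreated bacilli. IC50 came from non-linear regression. DMSO stocks were at 100× the top concentration.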

[4] = target: T1, Enoyl-[acyl-carrier-protein] reductase [NADH] (Mycobacterium tuberculosis); experiment: Inhibition of Mycobacterium tuberculosis InhA expressed in Escherichia coli at 10 uM after 5 mins; in short: as §1
[5] = target: T1, Enoyl-[acyl-carrier-protein] reductase [NADH] (Mycobacterium tuberculosis); experiment: Inhibition of Mycobacterium tuberculosis InhA expressed in Escherichia coli at 20 uM after 5 mins; in short: as §1
[6] = target: T1, Enoyl-[acyl-carrier-protein] reductase [NADH] (Mycobacterium tuberculosis); experiment: Inhibition of Mycobacterium tuberculosis InhA expressed in Escherichia coli at 20 uM after 2 hrs; in short: as §1
[7] = target: T1, Enoyl-[acyl-carrier-protein] reductase [NADH] (Mycobacterium tuberculosis); experiment: Inhibition of Mycobacterium tuberculosis InhA expressed in Escherichia coli at 1 uM after 5 mins
[8] = target: T1, Enoyl-[acyl-carrier-protein] reductase [NADH] (Mycobacterium tuberculosis); experiment: Inhibition of Mycobacterium tuberculosis InhA expressed in Escherichia coli at 10 uM after 2 hrs; in short: as §1
[9] = target: T1, Enoyl-[acyl-carrier-protein] reductase [NADH] (Mycobacterium tuberculosis); experiment: Inhibition of Mycobacterium tuberculosis InhA expressed in Escherichia coli at 1 uM after 2 hrs
[10] = target: T1, Enoyl-[acyl-carrier-protein] reductase [NADH] (Mycobacterium tuberculosis); experiment: Inhibition of Mycobacterium tuberculosis InhA expressed in Escherichia coli at 100 uM after 2 hrs; in short: as §1
[11] = Mycolicibacterium smegmatis, 24 h

In the case of `O=C1NC(O)(c2cccc(Br)c2)c2ccncc21` (centres undefined), the inhibition [1] was 20% and the pIC50 [2, 11] was under 2.30.

For `CCCCCCCCc1cccc(C2(O)NC(=O)c3cnccc32)c1` (centres undefined), the pIC50 [3] was 4.71, the inhibition [1] was 9% and the pIC50 [2] was 5.35 and 4.71.

`O=C1NC(O)(c2cccc(O)c2)c2ccncc21` (centres undefined) gave an inhibition [1] of 17% and a pIC50 [2, 11] of 3.52.

Molecule `CCCCCCCCCCCCOc1cccc(C(=O)C2C=CN(CC(=O)OCCCO)C=C2C(N)=O)c1` (centres undefined) has an inhibition [1] of 3%.

In the case of `CCCCCCCCCCCCc1cccc(C2(O)NC(=O)c3c[n+](CC(=O)OCC)ccc32)c1` (centres undefined), the inhibition [4] was 19%, the pIC50 [3] was 4.41 and the inhibition [1] was 91%. The inhibition [5] was 40%, the inhibition [6] was 28% and the pIC50 [2] was 5.49 and 5.01.

`NNC(=O)c1ccncc1` [ISONIAZID] was tested, and the pIC50 [3] was over 6.52 and the pIC50 [2] was 5.11 and 4.41.

`NC(=O)C1=CN([C@@H]2O[C@H](COP(=O)(O)OP(=O)(O)OC[C@H]3O[C@@H](n4cnc5c(N)ncnc54)[C@H](O)[C@@H]3O)[C@@H](O)[C@H]2O)C=C[C@@H]1C(=O)c1ccncc1` showed an inhibition [4] of 92%, an inhibition [7] of 67% and an inhibition [8] of 97%. It also gave an inhibition [9] of 87%.

For `CCCCCCCCCCCCOc1cccc(C(=O)C2C=CN(CC(=O)OCC)C=C2C(N)=O)c1` (centres undefined), the inhibition [1] was 6%.

`CCCCCCCCCCCCc1cccc(C(=O)C2C=CN(CC(=O)OCC)C=C2C(N)=O)c1` (centres undefined) gave an inhibition [4] of 25%, a pIC50 [3] of 5.01 and a pIC50 [2] of 5.01. For the same molecule, the pIC50 [2, 11] was 5.28.

Molecule `C=CCOc1cccc(C2(O)NC(=O)c3cnccc32)c1` (centres undefined) has an inhibition [1] of 23% and a pIC50 [2, 11] of 2.89.

`CCCCCCCCCCCCOc1cccc(C2(O)NC(=O)c3c[n+](CC(=O)OCCCO)ccc32)c1` (centres undefined) gave an inhibition [1] of 30%.

`CCCCCCCCCc1ccc(-c2cccc(C3(O)NC(=O)c4cnccc43)c2)cc1` (centres undefined) was tested, and the inhibition [1] was 17% and the pIC50 [2, 11] was 2.74.

For `CCCCCCCCCCCCOc1cccc(C2(O)NC(=O)c3c[n+](CC(=O)OCC)ccc32)c1` (centres undefined), the inhibition [1] was 35%.

`CCCCCCCCCCCCOc1cccc(C2(O)NC(=O)c3cnccc32)c1` (centres undefined) gave a pIC50 [3] of 3.81, an inhibition [10] of 80% and an inhibition [1] of 41%. The pIC50 [2] was 4.17 and 3.81.

`CCCCCCCCCCCCc1cccc(C2(O)NC(=O)c3cnccc32)c1` (centres undefined) gave a pIC50 [3] of 5.01, an inhibition [1] of 4% and a pIC50 [2] of 4.11. The pIC50 [2, 11] was 4.33.
